Measurements reported in ChEMBL document CHEMBL1127389, “Synthesis and biological activity of 2-hydroxy and 2-alkoxy analogs of 1 alpha,25-dihydroxy-19-norvitamin D3” (1994).
“And” between values parts separate entries of the source, which are not always exact repeats. Identical values can stand only once.

Key:
Rattus norvegicus [1] = species on record: Rattus norvegicus; experiment: tested in the vitamin D-deficient rat for the ability to support intestinal absorption of calcium with compound concentration 325 (pmol/d/7 days) expressed as Serum/Mucosal ratio; assay type: functional
Method in brief: (§1)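 Vitamin D-deficient Holtzman weanling rats were kept 1 week on a 0.47% Ca diet, then on a 0.02% Ca diet. They were given intraperitoneal injections daily for 7 days in 0.1 mL of 95:5 propylene glycol/ethanol, with vehicle controls, and killed 24 h after the last dose. Transport was measured by everted sac of the proximal 10 cm of intestine, as the ratio of sac Ca to final medium Ca (S/M). Groups had at least 6 rats; Student's t-test.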

Rattus norvegicus [2] = species on record: Rattus norvegicus; experiment: tested in the vitamin D-deficient rat for the ability to support intestinal absorption of calcium with compound concentration 130 (pmol/d/7 days) expressed as Serum/Mucosal ratio; assay type: functional; method in brief: as §1
Rattus norvegicus [3] = species on record: Rattus norvegicus; experiment: Bone calcium-mobilizing activity with concentration 260 (pmol/d/7 days); assay type: functional, organism-based
Method in brief: (§2)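 Holtzman weanling rats were fed a vitamin D-deficient diet with 0.47% Ca for 1 week, then a 0.02% Ca diet. They received daily intraperitoneal doses in 0.1 mL of 95:5 propylene glycol/ethanol for 7 days; controls got vehicle. Rats were killed 24 h after the last dose. Serum Ca was measured by automatic calcium titrator; on this diet, the rise in serum Ca is taken as bone Ca mobilization. At least 6 rats/group; Student's t-test.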

Rattus norvegicus [4] = species on record: Rattus norvegicus; experiment: Tested in the vitamin D-deficient rat for the ability to support intestinal absorption of calcium with compound concentration 260 (pmol/d/7 days) expressed as Serum/Mucosal ratio; assay type: functional; method in brief: as §1
Rattus norvegicus [5] = species on record: Rattus norvegicus; experiment: Bone calcium-mobilizing activity with compound concentration 130 (pmol/d/7 days); assay type: functional, organism-based; method in brief: as §2
Rattus norvegicus [6] = species on record: Rattus norvegicus; experiment: Bone calcium-mobilizing activity with compound concentration 325 (pmol/d/7 days); assay type: functional, organism-based; set-up: unit not given here; method in brief: as §2
Rattus norvegicus [7] = species on record: Rattus norvegicus; experiment: Bone calcium-mobilizing activity with compound concentration 260 (pmol/d/7 days); assay type: functional, organism-based; method in brief: as §2
Rattus norvegicus [8] = species on record: Rattus norvegicus; experiment: Tested in the vitamin D-deficient rat for the ability to support intestinal absorption of calcium with compound concentration 325 (pmol/d/7 days) expressed as Serum/Mucosal ratio; assay type: functional
Rattus norvegicus [9] = species on record: Rattus norvegicus; experiment: Tested in the vitamin D-deficient rat for the ability to support intestinal absorption of calcium with compound concentration 130 (pmol/d/7 days) expressed as Serum/Mucosal ratio; assay type: functional
Rattus norvegicus [10] = species on record: Rattus norvegicus; experiment: Tested in the vitamin D-deficient rat for the ability to support intestinal absorption of calcium with compound concentration 65 (pmol/d/7 days) expressed as Serum/Mucosal ratio; assay type: functional
Rattus norvegicus [11] = species on record: Rattus norvegicus; experiment: tested in the vitamin D-deficient rat for the ability to support intestinal absorption of calcium with compound concentration 65 (pmol/d/7 days) expressed as Serum/Mucosal ratio; assay type: functional; method in brief: as §1
Rattus norvegicus [12] = species on record: Rattus norvegicus; experiment: Bone calcium-mobilizing activity with compoundm concentration 130 (pmol/d/7 days); assay type: functional, organism-based; method in brief: as §2
Rattus norvegicus [13] = species on record: Rattus norvegicus; experiment: Bone calcium-mobilizing activity with compound concentration 65 (pmol/d/7 days); assay type: functional, organism-based; method in brief: as §2
Rattus norvegicus [14] = species on record: Rattus norvegicus; experiment: tested in the vitamin D-deficient rat for the ability to support intestinal absorption of calcium with compound concentration 260 (pmol/d/7 days) expressed as Serum/Mucosal ratio; assay type: functional; method in brief: as §1

## C[C@H](CCCC(C)(C)O)[C@H]1CC[C@H]2/C(=C\C=C3C[C@@H](O)C(O)[C@H](O)C3)CCC[C@]12C (stereo partly specified) [listing 1 of 3 here]
Rattus norvegicus [1]
  Ratio: 5
Rattus norvegicus [2]
  Ratio: 5.3

## C[C@H](CCCC(C)(C)O)[C@H]1CC[C@H]2/C(=C/C=C3C[C@@H](O)C(OCc4ccccc4)[C@H](O)C3)CCC[C@]12C (stereo partly specified)
Rattus norvegicus [3]
  Serum Ca2+: 4.6
Rattus norvegicus [4]
  Ratio: 11.9

## C[C@H](CCCC(C)(C)O)[C@H]1CC[C@H]2/C(=C/C=C3C[C@@H](O)C(OCCCO)[C@H](O)C3)CCC[C@]12C (stereo partly specified) [listing 1 of 3 here]
Rattus norvegicus [5]
  Serum Ca2+: 4.9
Rattus norvegicus [6]
  Serum Ca2+: 5.8
Rattus norvegicus [7]
  Serum Ca2+: 4.7

## C=C1/C(=C/C=C2/CCCC3(C)C2CCC3[C@H](C)CCCC(C)(C)O)C[C@@H](O)C[C@@H]1O (stereo partly specified)
Rattus norvegicus [8]
  Ratio: 10.5 and 7.8
Rattus norvegicus [6]
  Serum Ca2+: 6.8 and 7.1
Rattus norvegicus [7]
  Serum Ca2+: 5.9
Rattus norvegicus [4]
  Ratio: 10.5
Rattus norvegicus [9]
  Ratio: 8 and 7.1
Rattus norvegicus [10]
  Ratio: 8.3

## C[C@H](CCCC(C)(C)O)[C@H]1CC[C@H]2/C(=C\C=C3C[C@@H](O)C(O)[C@H](O)C3)CCC[C@]12C (stereo partly specified) [listing 2 of 3 here]
Rattus norvegicus [1]
  Ratio: 10.8
Rattus norvegicus [11]
  Ratio: 5.8

## C[C@H](CCCC(C)(C)O)[C@H]1CC[C@H]2/C(=C\C=C3C[C@@H](O)C(O)[C@H](O)C3)CCC[C@]12C (stereo partly specified) [listing 3 of 3 here]
Rattus norvegicus [12]
  Serum Ca2+: 4.1
Rattus norvegicus [13]
  Serum Ca2+: 4.2
Rattus norvegicus [6]
  Serum Ca2+: 4.2 and 4.1

## C[C@H](CCCC(C)(C)O)[C@H]1CC[C@H]2/C(=C/C=C3C[C@@H](O)C(OCCCO)[C@H](O)C3)CCC[C@]12C (stereo partly specified) [listing 2 of 3 here]
Rattus norvegicus [1]
  Ratio: 4.3
Rattus norvegicus [2]
  Ratio: 3.5

## C[C@H](CCCC(C)(C)O)[C@H]1CC[C@H]2/C(=C/C=C3C[C@@H](O)C(OCCCO)[C@H](O)C3)CCC[C@]12C (stereo partly specified) [listing 3 of 3 here]
Rattus norvegicus [14]
  Ratio: 5.7
